Source: the RNAGym collection of RNA variant scans (doi:10.1126/science.aae0568)
Fewer inactive variants are shown than the library holds.

B1: tRNA (parent)
chain: GUUCCGUUGGCGUAAUGGUAACGCGUCUCCCUCCUAAGGAGAAGACUGCGGGUUCGAGUCCCGUACGGAACG

Variants of: B1
Assay: yeast fitness relative to wild type (ratio to wild type); higher = fitter; tRNA-Arg(CCU), competitive growth, 37 C, YPD
Outline: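 Variants of the tRNA-Arg(CCU) gene, chemically synthesised with a 3% per-site mutation rate at 69 sites, were placed at the native genomic locus in Saccharomyces cerevisiae. The pooled strains were competed in YPD at 37°C for 24 hours in six parallel replicates. Gene amplicons from the start population and from each end population were read by 100-nucleotide paired-end sequencing. Darwinian fitness relative to wild type came from changes in genotype frequencies; genotypes needed ≥ 100 starting reads, and estimates < 0.5 were set to 0.5.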

Compared with A21G G56U G58C, A21G C31G C33G is lower in yeast fitness: 0.661 for the first, at most 0.5 for the second.

Compared with C22A C30U C31G A57C A65C A70C, A20U G68A is higher in yeast fitness: at most 0.5 for the first, 0.843 for the second.

Going from A20U G68C to A21U C27G C33U C34A G51C A57C, the yeast fitness falls from 0.86 to at most 0.5.

Compared with A21C A40U C55G C66G, A21C U26G is higher in yeast fitness: at most 0.5 for the first, 0.642 for the second.

C22A C27G G38C A43C C66U A69G and A21G C27G C33G cannot be ordered by yeast fitness: at most 0.5 for the first, at most 0.5 for the second.

First: A21C U28C
Second: A21U A70U
The yeast fitness of the first is higher: 0.852 for the first, 0.754 for the second.

C22G C27U C62A A65G and C22A G39C A43U U53C U54A cannot be ordered by yeast fitness: at most 0.5 for the first, at most 0.5 for the second.

Going from A21U U32C A45U G67C to A21G A69U, the yeast fitness rises from at most 0.5 to 1.07.

Going from C22A G68A to C22A G68C, the yeast fitness falls from 0.869 to 0.822.

First: C22A G68U
Second: C22A U53C
The yeast fitness of the first is higher: 0.825 for the first, 0.764 for the second.

Going from A21U G23A A37U to A21G C29U, the yeast fitness rises from at most 0.5 to 0.944.

First: A21G C46U C66U
Second: A21U A40C A42U C49U G50C G63A C66U
The yeast fitness of the first is higher: 0.742 for the first, at most 0.5 for the second.

Compared with A21C C33U C55A, C22A U35A G58A is lower in yeast fitness: 0.533 for the first, at most 0.5 for the second.

A21U A42U G44C C60G C62G and A21G U35G A57C G67C cannot be ordered by yeast fitness: at most 0.5 for the first, at most 0.5 for the second.

Going from C22G C24G A45C G63C to C22G C24A G38A G44C U59A, the yeast fitness falls from 0.563 to at most 0.5.

A21C A57U C66U and A21C C22G G38C C49U A57C cannot be ordered by yeast fitness: at most 0.5 for the first, at most 0.5 for the second.

Compared with C22A U26A, C22A C29G G58A G67C is lower in yeast fitness: 0.949 for the first, at most 0.5 for the second.

Compared with A21U A37U C60G, A21U C34G G56A is lower in yeast fitness: 0.608 for the first, at most 0.5 for the second.

Compared with A21G G58C U59C, A21U C46G U47C G56A C60A is lower in yeast fitness: 0.961 for the first, at most 0.5 for the second.

First: A21G G67U A70U
Second: C22A C49U G51C
The yeast fitness of the first is higher: 0.607 for the first, at most 0.5 for the second.

First: A21G A40G C49G U59G G67C
Second: A21G A37G
The yeast fitness of the first is lower: at most 0.5 for the first, 0.692 for the second.

Going from C22A G25A U64A to A21U A40C, the yeast fitness rises from 0.629 to 0.727.

Compared with A20U G63A, A21G C31A is higher in yeast fitness: 0.932 for the first, 0.962 for the second.

Compared with A20U U26C C62G, C22A C24A is higher in yeast fitness: at most 0.5 for the first, 0.54 for the second.

Going from A21U C29U C31U U54C A70G to C22G C27G U59C C62U G68U, the yeast fitness rises from at most 0.5 to 0.529.

Going from A21U G44A to A21G U32C A65U G68A, the yeast fitness falls from 0.782 to 0.63.

Compared with A21U A36C G39A, C22A U26A C29G C34G G50C U64C is lower in yeast fitness: 0.58 for the first, at most 0.5 for the second.

Going from A21G C27U C30G U32G C46G G48A C60A to C22A C29U C55U, the yeast fitness rises from 0.561 to 0.579.

Compared with A21C C61U A70U, A21C A43G G48C is lower in yeast fitness: 0.623 for the first, at most 0.5 for the second.

Going from C22G C27G C31G C61G A69U to C22A C33G A43C, the yeast fitness falls from 0.62 to 0.55.

Compared with A21U U54A C61U, A21C C29G is higher in yeast fitness: at most 0.5 for the first, 0.622 for the second.

A21G A45C C62U G68C A69G and C22A C29G C61U cannot be ordered by yeast fitness: at most 0.5 for the first, at most 0.5 for the second.

First: A21C A36U
Second: C22G A40C
The yeast fitness of the first is lower: 0.54 for the first, 0.68 for the second.

First: C22A C31U C34G
Second: C22A C27U
The yeast fitness of the first is lower: 0.536 for the first, 0.976 for the second.

A21U C34G G51C G63C A65C and A21G G23A A40C G52A cannot be ordered by yeast fitness: at most 0.5 for the first, at most 0.5 for the second.

Going from C22A U35G to A21U G23C C62A, the yeast fitness falls from 0.631 to at most 0.5.

Going from C22G C24A C27U U59A to A21G C31U C49U, the yeast fitness rises from at most 0.5 to 0.97.

Compared with A20U U54C, A21U C29U G48A U54C is lower in yeast fitness: 0.758 for the first, at most 0.5 for the second.

First: A21U C66A
Second: A21U C55G
The yeast fitness of the first is higher: 0.574 for the first, 0.527 for the second.

Compared with A20U U26C U47C, A21C A69C is higher in yeast fitness: 0.534 for the first, 0.809 for the second.

A21U G44C G58A A65G and A21U A42C U47G G63A A69U cannot be ordered by yeast fitness: at most 0.5 for the first, at most 0.5 for the second.

Compared with C22A G50C A65G, A21C C34U A65G is higher in yeast fitness: at most 0.5 for the first, 0.532 for the second.

First: A21G U32A C66U
Second: A21U U54A G56C A70G
The yeast fitness of the first is lower: 0.512 for the first, 0.576 for the second.

First: C22A A57U
Second: A21G C33G C34G
The yeast fitness of the first is higher: 0.606 for the first, 0.547 for the second.

Compared with A21G A36G A42U, A21G U59C is higher in yeast fitness: 0.75 for the first, 0.883 for the second.

Going from A21G C29U A37U G63C to A21C U35C, the yeast fitness rises from at most 0.5 to 0.856.

First: A21U A43G
Second: A21G G39A U54C
The yeast fitness of the first is higher: 0.752 for the first, 0.589 for the second.

First: A21U A65U
Second: A21C C27G C29A A65C
The yeast fitness of the first is higher: 0.793 for the first, at most 0.5 for the second.

First: A21C C30G A65G
Second: A21C C27U A57G C62U
The yeast fitness of the first is lower: at most 0.5 for the first, 0.507 for the second.

Compared with A21U C27G C33U C34A C66U, A21G A45C U59C A69G is higher in yeast fitness: at most 0.5 for the first, 0.539 for the second.

A21C A45U G48C C62U and C22A C31A U53C A57C C60U cannot be ordered by yeast fitness: at most 0.5 for the first, at most 0.5 for the second.

Compared with A21G A40G C55A, C22A A40C G50C G67C is lower in yeast fitness: 0.535 for the first, at most 0.5 for the second.

A21G A43U G58C C60A C66U and A21U C22U A43G cannot be ordered by yeast fitness: at most 0.5 for the first, at most 0.5 for the second.

A20U U26C C33A C62A A69U and A21C A36U A37G A42C U64A cannot be ordered by yeast fitness: at most 0.5 for the first, at most 0.5 for the second.

C22G C27G C29G C34A A43U and A21G C61G C62U cannot be ordered by yeast fitness: at most 0.5 for the first, at most 0.5 for the second.

First: A21C C33U C61A A70C
Second: A21C C29G C33A A42C C62A
The yeast fitness of the first is higher: 0.578 for the first, 0.52 for the second.

Going from A21C C27A to A21G G23A A45C G52A, the yeast fitness falls from 0.545 to 0.517.

A21G G50A C55U U64C and C22G A43G C55U U64G cannot be ordered by yeast fitness: at most 0.5 for the first, at most 0.5 for the second.

Going from A21C C24A C33A G48C to A21G C33U C49A, the yeast fitness falls from 0.579 to 0.502.

Going from A21G C46U G56C A69U to A21G G56A, the yeast fitness rises from at most 0.5 to 1.08.

Compared with A21G A37G C60G, A21G C29U G38C is higher in yeast fitness: at most 0.5 for the first, 0.814 for the second.

Compared with A21C C22G A69C, A21U C34G G52A C61A is higher in yeast fitness: at most 0.5 for the first, 0.553 for the second.

Going from C22G C27U U35C G39C A42C G48A to A21U G68U, the yeast fitness rises from at most 0.5 to 0.752.

Going from A21G U59C A65U G67C A70C to A21G G68U, the yeast fitness rises from at most 0.5 to 1.07.

Compared with A21G G68C, A21G C27G A42U is lower in yeast fitness: 0.949 for the first, at most 0.5 for the second.

First: C22A C30U C49U C66U
Second: A21G C30U G67A
The yeast fitness of the first is lower: 0.601 for the first, 0.633 for the second.

First: A21C C24U U26A G38C C46G C62U A65C
Second: C22A U26A C66U
The yeast fitness of the first is lower: at most 0.5 for the first, 0.582 for the second.

Compared with C22A C33G A43C C49U U64C, C22G A45U is higher in yeast fitness: at most 0.5 for the first, 0.712 for the second.

Compared with A21C A42U A45U, A21G U47C C49U is higher in yeast fitness: 0.646 for the first, 0.773 for the second.

Going from A21C U53G to A21C U26A C27G, the yeast fitness rises from 0.567 to 0.581.

Going from A21G C46A to A21G C46U, the yeast fitness falls from 1.01 to 0.97.

Going from A21G U26C C27G G48C G67A to A21G U26C G48C, the yeast fitness rises from at most 0.5 to 0.615.

A21G U32C C34A C55A A69C and A21G C24G A37U C66U cannot be ordered by yeast fitness: at most 0.5 for the first, at most 0.5 for the second.

Going from A21U G48C to A21C A36U G48A, the yeast fitness falls from 0.586 to at most 0.5.

C22G C27G U59C C61U C62U G68U and A21G C22A G50C cannot be ordered by yeast fitness: at most 0.5 for the first, at most 0.5 for the second.

Compared with C22G C29A, A21U C24G C49A U54G is lower in yeast fitness: 0.662 for the first, 0.56 for the second.

A21U G38C A43U G50A A65C and C22A C31G G41C G63C A70U cannot be ordered by yeast fitness: at most 0.5 for the first, at most 0.5 for the second.

First: A21C C30G
Second: A21U A42G U59A C60A A69U
The yeast fitness of the first is higher: 0.6 for the first, at most 0.5 for the second.

A21C G23C G52C and A21U C31G C33G cannot be ordered by yeast fitness: at most 0.5 for the first, at most 0.5 for the second.

A21G A43U C49U U53C C61G and A21U C31U A57U cannot be ordered by yeast fitness: at most 0.5 for the first, at most 0.5 for the second.

Going from C22A A36G to C22A C29U U53A C66U, the yeast fitness falls from 0.8 to at most 0.5.

Going from A20U U59G to A20U U59A, the yeast fitness rises from 0.728 to 0.847.

A21G C34G G56A C66G and C22A C24G A36G G39C G56A cannot be ordered by yeast fitness: at most 0.5 for the first, at most 0.5 for the second.

In the case of C22G A45U G48C C49G, the yeast fitness is reported as at most 0.5.
